Source: ChEMBL document CHEMBL2439972, “Synthesis, pharmacological and structural characterization, and thermodynamic aspects of GluA2-positive allosteric modulators with a 3,4-dihydro-2H-1,2,4-benzothiadiazine 1,1-dioxide scaffold” (J Med Chem, 2013)

Key:
[1] = target: Glutamate receptor 2 (Rattus norvegicus) (UniProt P19491); experiment: Positive allosteric modulation of GluA2 receptor in rat embryonic cortex neuron assessed as increase of AMPA-induced membrane depolarization by fluorescence assay relative to AMPA
Sequence of Glutamate receptor 2 (Rattus norvegicus) (P19491 whole entry, the tested form may be a part): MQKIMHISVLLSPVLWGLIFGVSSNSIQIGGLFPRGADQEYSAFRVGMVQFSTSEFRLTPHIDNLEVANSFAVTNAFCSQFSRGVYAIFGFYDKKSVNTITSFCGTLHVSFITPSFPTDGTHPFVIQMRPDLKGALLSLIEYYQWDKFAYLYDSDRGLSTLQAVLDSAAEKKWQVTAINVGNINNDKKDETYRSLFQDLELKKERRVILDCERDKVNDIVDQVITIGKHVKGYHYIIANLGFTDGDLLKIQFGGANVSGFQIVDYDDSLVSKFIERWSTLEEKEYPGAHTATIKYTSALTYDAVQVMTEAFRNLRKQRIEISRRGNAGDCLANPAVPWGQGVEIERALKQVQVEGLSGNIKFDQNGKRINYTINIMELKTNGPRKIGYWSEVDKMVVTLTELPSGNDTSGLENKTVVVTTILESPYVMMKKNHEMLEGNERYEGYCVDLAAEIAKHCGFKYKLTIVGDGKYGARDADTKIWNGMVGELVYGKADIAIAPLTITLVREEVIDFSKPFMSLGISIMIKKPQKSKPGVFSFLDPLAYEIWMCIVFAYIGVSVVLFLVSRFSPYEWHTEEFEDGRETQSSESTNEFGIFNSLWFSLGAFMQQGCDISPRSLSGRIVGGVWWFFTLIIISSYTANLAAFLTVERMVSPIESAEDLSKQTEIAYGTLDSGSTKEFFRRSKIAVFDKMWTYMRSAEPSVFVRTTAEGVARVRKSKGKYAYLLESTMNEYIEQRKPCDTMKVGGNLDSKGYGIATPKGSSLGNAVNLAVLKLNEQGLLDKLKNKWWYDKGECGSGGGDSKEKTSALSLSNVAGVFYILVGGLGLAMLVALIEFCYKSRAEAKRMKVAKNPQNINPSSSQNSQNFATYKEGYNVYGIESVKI
Procedure, shortened: (§1)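 Rat E16 cortical cells cultured 18 days (37 °C, 5% CO2) were loaded with membrane-potential dye for 1 h at room temperature and read on an imaging plate reader. After a 10 s baseline, AMPA (300 μM) was added for 3 min, then compound plus AMPA for 3 min. Signal was averaged over the last 15 s, as area under the curve. Outputs: EC2× (2-fold increase), EC50, Emax relative to AMPA alone (×1). Mean ± SEM (n).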

Glutamate receptor 2 [2] = target: T1, Glutamate receptor 2 (Rattus norvegicus, UniProt P19491); experiment: Positive allosteric modulation of GluA2 receptor in rat embryonic cortex neuron assessed as increase of AMPA-induced membrane depolarization by fluorescence assay; procedure, shortened: as §1
T1 sequence (P19491 whole entry): as the sequence (P19491 whole entry, the tested form may be a part) above

[3] = target: Glutamate receptor 2 (Rattus norvegicus) (UniProt P19491); experiment: Positive allosteric modulation of GluA2 receptor in rat embryonic cortex neuron assessed as concentration required to 2 fold increase of AMPA-induced membrane depolarization by fluorescence assay; procedure, shortened: as §1
[4] = Binding affinity to rat LBD of GluA2 receptor L483Y and N754S mutant at 243 uM by isothermal titration calorimetry analysis
[5] = target: Glutamate receptor 2 (Rattus norvegicus) (UniProt P19491); experiment: Positive allosteric modulation of GluA2 receptor in rat embryonic cortex neuron assessed as increase of AMPA-induced membrane depolarization by FLIPR assay relative to AMPA
Procedure, shortened: (§2)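 FLIPR version of the membrane-potential dye assay on primary rat embryonic cortical neurons, same principle on a different plate reader. Measures depolarization evoked by 300 μM AMPA. Outputs: EC2× (modulator concentration doubling the AMPA response), EC50, Emax normalized to the AMPA response (×1).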

Glutamate receptor 2 [6] = target: T1, Glutamate receptor 2; experiment: Positive allosteric modulation of GluA2 receptor in rat embryonic cortex neuron assessed as increase of AMPA-induced membrane depolarization by FLIPR assay; procedure, shortened: as §2
[7] = target: Glutamate receptor 2 (Rattus norvegicus) (UniProt P19491); experiment: Positive allosteric modulation of GluA2 receptor in rat embryonic cortex neuron assessed as concentration required to 2 fold increase of AMPA-induced membrane depolarization by FLIPR assay; procedure, shortened: as §2
[8] = Positive allosteric modulation of GluA2 receptor (unknown origin) expressed in Xenopus laevis oocytes assessed as concentration required to 2 fold increase of AMPA-induced membrane depolarization by voltage clamp assay; conditions: Oocyte

Row | Structure (SMILES) | fold change (FC) [1] | EC50 (Glutamate receptor 2 [2]) [µM] | Activity [3] [µM] | Kd [4] [µM] | fold change (FC) [5] | EC50 (Glutamate receptor 2 [6]) [µM] | Activity [7] [µM] | Activity [8] [µM]
1 | N#Cc1ccc2c(c1)S(=O)(=O)NCN2C1CC1 | 9.2 | 2.5 | 0.47 |  |  |  |  | 
2 | Cc1ccc2c(c1)S(=O)(=O)NCN2C1CC1 | 8.7 |  | 5.13 |  |  |  |  | 
3 | O=S1(=O)NCN(C2CC2)c2ccc(Br)cc21 | 9.3 | 4.83 | 1.27 |  |  |  |  | 
4 | O=S1(=O)NCN(C2CC2)c2ccc(F)cc21 | 15 | 0.9 | 0.27 | 0.35 |  |  |  | 
5 | O=S1(=O)NCN(C2CC2)c2ccccc21 | 8.5 | 4.17 | 0.73 |  |  |  |  | 
6 | O=[N+]([O-])c1ccc2c(c1)S(=O)(=O)NCN2C1CC1 |  |  |  |  | 7 | 22.5 | 14 | 
7 | O=S1(=O)NCN(C2CC2)c2ccc(C(F)(F)F)cc21 |  |  | > 100 |  |  |  |  | 
8 | O=S1(=O)NCN(C2CC2)c2ccc(Cl)cc21 | 10.9 | 3.13 | 0.75 |  |  |  |  | 0.8
